Experimental findings from ChEMBL document CHEMBL4350960, “Structural Basis for E. coli Penicillin Binding Protein (PBP) 2 Inhibition, a Platform for Drug Design” (J Med Chem, 2019) are described below.

Assay [1] concerns Pseudomonas aeruginosa. Briefly: Antibacterial activity against Pseudomonas aeruginosa clinical isolates measured after 16 to 20 hrs by broth microdilution method. Format: functional. The procedure, abridged: (§1)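 Broth microdilution MICs following CLSI M7-A7, run against genotyped carbapenem-resistant E. coli and P. aeruginosa strains.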
(In general: Broth dilution looks for growth in wells or tubes with falling amounts of substance.)

In assay [2] the test system is Bacteria. Briefly: Inhibition of bacterial OXA-48.
Assay [3] has as its system Bacteria. The experiment in a line: Inhibition of bacterial OXA-15.
Assay [4] deals with T1, Penicillin-binding protein 1A (Escherichia coli K-12) (UniProt P02918).
T1 sequence (whole entry): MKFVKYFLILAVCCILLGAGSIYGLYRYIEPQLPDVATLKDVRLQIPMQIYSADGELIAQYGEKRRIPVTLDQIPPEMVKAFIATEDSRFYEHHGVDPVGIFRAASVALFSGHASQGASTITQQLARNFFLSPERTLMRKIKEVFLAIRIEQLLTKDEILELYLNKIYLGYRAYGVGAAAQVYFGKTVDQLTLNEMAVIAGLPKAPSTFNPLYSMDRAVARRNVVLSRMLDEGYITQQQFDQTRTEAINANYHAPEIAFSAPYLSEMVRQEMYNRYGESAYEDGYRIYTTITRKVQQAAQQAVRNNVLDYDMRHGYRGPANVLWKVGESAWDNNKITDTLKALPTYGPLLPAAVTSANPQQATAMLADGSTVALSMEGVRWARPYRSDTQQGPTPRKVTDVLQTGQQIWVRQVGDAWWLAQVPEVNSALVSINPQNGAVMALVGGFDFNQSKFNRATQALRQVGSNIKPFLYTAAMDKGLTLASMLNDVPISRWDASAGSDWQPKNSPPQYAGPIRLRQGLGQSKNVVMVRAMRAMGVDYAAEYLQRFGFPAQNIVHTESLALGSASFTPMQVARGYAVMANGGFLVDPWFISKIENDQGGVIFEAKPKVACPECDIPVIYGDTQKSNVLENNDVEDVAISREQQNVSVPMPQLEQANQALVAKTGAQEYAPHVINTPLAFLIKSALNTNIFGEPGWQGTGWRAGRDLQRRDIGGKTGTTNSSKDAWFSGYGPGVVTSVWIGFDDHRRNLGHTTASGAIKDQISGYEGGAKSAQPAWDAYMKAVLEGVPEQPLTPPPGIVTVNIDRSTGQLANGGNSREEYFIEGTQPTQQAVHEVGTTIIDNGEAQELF
Briefly: Inhibition of Escherichia coli PBP1a.

Assay [5] concerns the target T2, Peptidoglycan D,D-transpeptidase MrdA (Escherichia coli K-12, UniProt P0AD65).
T2 sequence (P0AD65 whole entry): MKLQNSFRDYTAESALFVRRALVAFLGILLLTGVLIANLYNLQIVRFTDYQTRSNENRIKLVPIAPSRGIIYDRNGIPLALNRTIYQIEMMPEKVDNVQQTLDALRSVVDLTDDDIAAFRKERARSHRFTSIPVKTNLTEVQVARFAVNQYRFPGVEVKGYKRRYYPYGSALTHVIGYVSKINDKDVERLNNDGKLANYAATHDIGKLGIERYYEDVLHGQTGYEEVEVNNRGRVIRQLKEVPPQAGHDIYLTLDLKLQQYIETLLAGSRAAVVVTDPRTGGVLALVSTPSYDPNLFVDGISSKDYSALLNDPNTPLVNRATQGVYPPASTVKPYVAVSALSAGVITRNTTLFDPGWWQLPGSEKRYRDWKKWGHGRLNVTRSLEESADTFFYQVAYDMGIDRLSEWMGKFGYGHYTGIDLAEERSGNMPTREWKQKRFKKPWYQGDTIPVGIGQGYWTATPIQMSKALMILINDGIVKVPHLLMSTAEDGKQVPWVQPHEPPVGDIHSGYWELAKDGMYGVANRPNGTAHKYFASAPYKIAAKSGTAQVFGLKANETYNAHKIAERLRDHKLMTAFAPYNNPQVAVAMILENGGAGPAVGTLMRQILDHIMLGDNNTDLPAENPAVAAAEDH
Briefly: Inhibition of bocillin-FL binding to Escherichia coli K12 NusA-fused/His6-tagged PBP2 (57 to 615 residues) expressed in Escherichia coli BL21(DE3) preincubated for 30 mins followed by bocillin-FL addition by RT-fluorescence anisotropy method. (In general: Polarisation of emitted light reports the rotation of a fluorescent probe.)

Assay [6] concerns the target T3, Penicillin-binding protein 1B (Pseudomonas aeruginosa) (UniProt Q9X6W0).
T3 sequence (whole entry): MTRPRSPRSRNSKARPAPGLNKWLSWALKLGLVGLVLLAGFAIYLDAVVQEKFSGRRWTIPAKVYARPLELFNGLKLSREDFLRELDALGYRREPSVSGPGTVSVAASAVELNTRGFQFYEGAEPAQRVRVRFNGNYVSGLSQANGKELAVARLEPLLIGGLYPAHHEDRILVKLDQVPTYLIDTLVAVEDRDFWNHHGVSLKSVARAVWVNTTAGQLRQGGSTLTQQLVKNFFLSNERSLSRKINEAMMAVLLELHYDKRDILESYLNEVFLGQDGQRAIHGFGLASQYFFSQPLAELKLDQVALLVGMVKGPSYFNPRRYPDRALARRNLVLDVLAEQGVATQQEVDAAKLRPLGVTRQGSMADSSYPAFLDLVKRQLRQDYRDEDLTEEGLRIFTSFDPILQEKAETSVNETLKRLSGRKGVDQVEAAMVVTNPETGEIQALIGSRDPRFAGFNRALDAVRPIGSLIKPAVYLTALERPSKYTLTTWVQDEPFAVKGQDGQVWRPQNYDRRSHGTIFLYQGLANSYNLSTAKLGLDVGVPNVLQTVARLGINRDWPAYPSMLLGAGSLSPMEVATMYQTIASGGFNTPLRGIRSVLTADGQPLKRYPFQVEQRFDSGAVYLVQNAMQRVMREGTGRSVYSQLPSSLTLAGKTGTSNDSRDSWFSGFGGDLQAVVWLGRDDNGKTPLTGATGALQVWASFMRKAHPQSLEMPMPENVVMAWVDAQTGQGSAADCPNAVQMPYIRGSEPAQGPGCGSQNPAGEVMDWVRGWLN
The experiment in a line: Inhibition of Pseudomonas aeruginosa PBP1b up to 200 uM.

The test system of assay [7] is Escherichia coli. Briefly: Antibacterial activity against Escherichia coli UFR39 measured after 16 to 20 hrs by broth microdilution method. Format: functional. The method in brief: as §1
Assay [8] deals with Escherichia coli. Briefly: Antibacterial activity against Escherichia coli clinical isolates measured after 16 to 20 hrs by broth microdilution method. The format is functional. The method in brief:
as §1

Assay [9] deals with Escherichia coli. The experiment in a line: Inhibition of Escherichia coli PBP3 up to 200 uM.
For assay [10], the system named is Pseudomonas aeruginosa. Briefly: Antibacterial activity against Pseudomonas aeruginosa UFR49 measured after 16 to 20 hrs by broth microdilution method. The format is functional.

Converted amounts (≈) assume the structure as drawn. The source made the active and inactive calls. The rule behind the calls is not given here. Some results are limits rather than exact numbers.

One may read the MIC50 as the lowest concentration that inhibits either 50% of growth or 50% of the strains tested, depending on the study. Read a high MIC50 as weaker potency. For orientation: MIC90 means the lowest concentration that inhibits either 90% of growth or 90% of the strains tested, depending on the study. Broadly, the IC50 is the concentration at which inhibition is half-maximal. For orientation: MIC means the lowest concentration found to suppress growth. Turning to `NC[C@@H]1C=C(c2cnco2)[C@@H]2CN1C(=O)N2OS(=O)(=O)O` (relative stereo), the MIC50 in assay [1] was found to be 1 µg/mL (≈ 3.16 µM); in assay [8] it was 0.031 µg/mL (≈ 0.098 µM). The MIC90 in assay [1] was 16 µg/mL (≈ 50.6 µM); in assay [8] it was > 32 µg/mL. Also, the inhibition entry in assay [2] and in [3] was “Active” throughout. Further, the inhibition entry in assay [4], in assay [6] and in [9] was “inactive” in each case. In assay [5], the half-maximal inhibitory concentration (IC50) was found to be 10 nM. Further, the MIC came out at 0.016 µg/mL (≈ 0.0506 µM) in assay [7] and 2 µg/mL (≈ 6.32 µM) in [10].
